In ChEMBL document CHEMBL3877315, “Synthesis, biological evaluation and molecular docking analysis of 2-phenyl-benzofuran-3-carboxamide derivatives as potential inhibitors of Staphylococcus aureus Sortase A” (Bioorg Med Chem, 2017):

Assay: Inhibition of Staphylococcus aureus Sortase A delta 59 mutant using Abz-LPATG-Dnp as substrate preincubated for 1 hr followed by substrate addition measured after 30 mins by HPLC method
Procedure, shortened: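 His6-tagged SrtA59 expressed from pET28 in E. coli, IPTG-induced, Ni-NTA purified. Enzyme 5 µM was pre-incubated with inhibitor in DMSO (final 12.5~200 µM) for 1 h at 37 °C in 50 mM Tris-HCl pH 7.5, 150 mM NaCl, 5 mM CaCl₂, 0.05% Tween 20. Abz-LPATG-Dnp added at 10 µM final; stopped with HCl. G-Dnp peak area read at 355 nm by reverse-phase HPLC and compared with no-inhibitor control. IC50 taken at 50% decrease; three repeats.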

Row | Compound | IC50
1 | CC(C)CNC(=O)c1c(-c2ccc(COC(=O)c3ccc([N+](=O)[O-])c(O)c3)cc2)oc2ccccc12 | 60.6 µM
2 | COc1cc(OC)cc(C(=O)OCc2ccc(-c3oc4ccccc4c3C(=O)NCC(C)C)cc2)c1 | 62 µM
3 | CC(C)CNC(=O)c1c(-c2ccc(COC(=O)/C=C/c3ccc(O)cc3)cc2)oc2ccccc12 | 158 µM
4 | CC(C)CNC(=O)c1c(-c2ccc(COC(=O)c3cccc(O)c3)cc2)oc2ccccc12 | 50.6 µM
5 | CC(C)CNC(=O)c1c(-c2ccc(COC(=O)c3ccc(F)cc3)cc2)oc2ccccc12 | > 200 µM
6 | CC(C)CNC(=O)c1c(-c2ccc(COc3ccc(Cl)cc3)cc2)oc2ccccc12 | > 200 µM
7 | CC(C)CNC(=O)c1c(-c2ccc(COC(=O)c3ccc(N)cc3)cc2)oc2ccccc12 | 52.3 µM
8 | CC(C)CNC(=O)c1c(-c2ccc(COC(=O)c3ccc(O)cc3O)cc2)oc2ccccc12 | 57 µM
9 | CC(C)CNC(=O)c1c(-c2ccc(COC(=O)Cc3ccc(O)c(O)c3)cc2)oc2ccccc12 | 30.8 µM
10 | CC(C)CNC(=O)c1c(-c2ccc(COC(=O)Cc3ccc([N+](=O)[O-])cc3)cc2)oc2ccccc12 | > 200 µM
11 | CC(C)CNC(=O)c1c(-c2ccc(COc3cccc(C=O)c3)cc2)oc2ccccc12 | 89 µM
12 | COc1cc(C(=O)OCc2ccc(-c3oc4ccccc4c3C(=O)NCC(C)C)cc2)cc(OC)c1OC | 55.2 µM
13 | CC(C)CNC(=O)c1c(-c2ccc(COC(=O)c3ccc(O)c(O)c3)cc2)oc2ccccc12 | 39.6 µM
14 | CC(=O)c1cccc(OCc2ccc(-c3oc4ccccc4c3C(=O)NCC(C)C)cc2)c1 | 148 µM
15 | CC(C)CNC(=O)c1c(-c2ccc(COC(=O)Cc3ccc(C(F)(F)F)cc3)cc2)oc2ccccc12 | > 200 µM
16 | CC(C)CNC(=O)c1c(-c2ccc(COc3ccc(C#N)cc3)cc2)oc2ccccc12 | 97 µM
17 | CC(C)CNC(=O)c1c(-c2ccc(COC(=O)c3ccc(S)cc3)cc2)oc2ccccc12 | 89.1 µM
18 | CCCCNC(=O)c1c(-c2ccc(COC(=O)c3ccc(O)cc3)cc2)oc2ccccc12 | 186 µM
19 | CC(C)CNC(=O)c1c(-c2ccc(COc3ccc(CO)cc3)cc2)oc2ccccc12 | 121 µM

Row | Compound | IC50
20 | CC(C)CNC(=O)c1c(-c2ccc(COC(=O)c3ccccc3[N+](=O)[O-])cc2)oc2ccccc12 | > 200 µM
21 | CCCCNC(=O)c1c(-c2ccc(COc3ccc(C(=O)OC)cc3)cc2)oc2ccccc12 | > 200 µM
22 | CC(C)CNC(=O)c1c(-c2ccc(COC(=O)Cc3ccc(O)cc3)cc2)oc2ccccc12 | 84 µM
23 | CC(C)CNC(=O)c1c(-c2ccc(COC(=O)c3ccccc3O)cc2)oc2ccccc12 | 76.4 µM
24 | CC(C)CNC(=O)c1c(-c2ccc(COC(=O)c3ccc(N(C)C)cc3)cc2)oc2ccccc12 | > 200 µM
25 | Cc1ccc(OCc2ccc(-c3oc4ccccc4c3C(=O)NCC(C)C)cc2)cc1 | > 200 µM
26 | CC(C)CNC(=O)c1c(-c2ccc(COc3ccc(S(C)(=O)=O)cc3)cc2)oc2ccccc12 | 132 µM
27 | CC(C)CNC(=O)c1c(-c2ccc(COC(=O)Cc3ccccc3O)cc2)oc2ccccc12 | 89 µM
28 | CC(C)CNC(=O)c1c(-c2ccc(COC(=O)c3ccc(O)cc3)cc2)oc2ccccc12 | 43 µM
29 | CCCCNC(=O)c1c(-c2ccc(COC(=O)c3ccc(O)c(O)c3)cc2)oc2ccccc12 | 66 µM
30 | CC(=O)Nc1ccc(OCc2ccc(-c3oc4ccccc4c3C(=O)NCC(C)C)cc2)cc1 | 171 µM
31 | CC(C)CNC(=O)c1c(-c2ccc(COC(=O)c3ccccc3)cc2)oc2ccccc12 | 158 µM
32 | CC(C)CNC(=O)c1c(-c2ccc(COC(=O)Cc3cccc(C(F)(F)F)c3)cc2)oc2ccccc12 | > 200 µM
33 | CC(=O)Nc1cccc(OCc2ccc(-c3oc4ccccc4c3C(=O)NCC(C)C)cc2)c1 | 148 µM
34 | CCCCNC(=O)c1c(-c2ccc(COc3ccc(S(C)(=O)=O)cc3)cc2)oc2ccccc12 | > 200 µM
35 | CC(C)CNC(=O)c1c(-c2ccc(COc3cccc(O)c3)cc2)oc2ccccc12 | 86.4 µM
36 | CC(C)CNC(=O)c1c(-c2ccc(COC(=O)Cc3cccc(O)c3)cc2)oc2ccccc12 | 76.3 µM
37 | CC(C)CNC(=O)c1c(-c2ccc(COC(=O)c3cc(O)cc(O)c3)cc2)oc2ccccc12 | 34.5 µM
38 | Para-Hydroxymercuribenzoic acid | 130 µM
